Data from ChEMBL document CHEMBL4689842, “EUbOPEN Chemogenomics Library wave 1” (2021).
Where “and” joins values, the source holds several entries; their conditions need not be identical. Equal entries are not always repeated.

Tested on: Fibroblast
Experiment: Multiplex assay against human fibroblast
Assay type: toxicity, cell-based
Summary of the method: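 Four dyes were applied at seeding to live cells: Hoechst33342, BioTracker Green Microtubule Cytoskeleton Dye, MitoTracker Red and Annexin V Alexa Fluor 680. Imaging after compound addition used a CQ1 microscope at 37°C and 5% CO2. CellPathfinder machine-learning gating then sorted cells into Hoechst high-intensity objects or normal cells, normal cells into healthy, pyknosed or fragmented nuclei, and pyknosed cells into mitotic or apoptotic, with tubulin, mitochondrial-mass and membrane-permeability phenotypes given as per cents of healthy-nucleus cells.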

[1] = 12 h, 10 µM, compound concentration 10 uM, replicate 1
[2] = 12 h, 10 µM, compound concentration 10 uM, replicate 2
[3] = 24 h, 10 µM, compound concentration 10 uM, replicate 1
[4] = 24 h, 10 µM, compound concentration 10 uM, replicate 2
[5] = 48 h, 10 µM, compound concentration 10 uM, replicate 1
[6] = 48 h, 10 µM, compound concentration 10 uM, replicate 2
[7] = 12 h, 1 µM, compound concentration 1 uM, replicate 1
[8] = 12 h, 1 µM, compound concentration 1 uM, replicate 2
[9] = 24 h, 1 µM, compound concentration 1 uM, replicate 1
[10] = 24 h, 1 µM, compound concentration 1 uM, replicate 2
[11] = 48 h, 1 µM, compound concentration 1 uM, replicate 1
[12] = 48 h, 1 µM, compound concentration 1 uM, replicate 2

## CCOCCn1cc(C(=O)Nc2ccc(-n3nc(-c4cccnc4)cc3C(F)(F)F)cn2)ccc1=O [BI 1935]
[1]
  Population Apoptotic (%): 85% and 52% and 61%
  Population Fragmented Nuclei (%): 25% and 26% and 24%
  Population Healthy Nuclei (%): 45% and 60% and 58%
  Population Hoechst High Intensity Objects (%): 20% and 11% and 13%
  Population Membrane Permeable-Phenotype (%): 9% and 15% and 6%
  Population Normal (%): 79% and 88% and 86%
  Population Pyknosed Nuclei (%): 29% and 13% and 17%
[2]
  Population Apoptotic (%): 100% and 42% and 47%
  Population Membrane Permeable-Phenotype (%): 23% and 14% and 8%
  Population Normal (%): 62% and 60% and 92%
  Population Tubulin-Different-Phenotype (%): 23% and 57% and 64%
  Total Cell Count: 78 and 61 and 79
[3]
  Population Apoptotic (%): 60% and 72% and 64%
  Population Fragmented Nuclei (%): 35% and 25% and 24%
  Population Healthy Nuclei (%): 50% and 61% and 62%
  Population Hoechst High Intensity Objects (%): 21% and 14% and 16%
  Population Membrane Permeable-Phenotype (%): 8% and 4%
  Population Mitotic Cells (%): 40% and 27% and 36%
  Population Normal (%): 78% and 85% and 83%
  Population Pyknosed Nuclei (%): 14% and 13% and 12%
[4]
  Population Apoptotic (%): 33% and 28% and 40%
  Population Healthy Nuclei (%): 44% and 25% and 66%
  Population Mitotic Cells (%): 66% and 71% and 60%
  Population Normal (%): 60% and 91%
  Population Tubulin-Different-Phenotype (%): 20% and 55% and 44%
  Total Cell Count: 74 and 58 and 92
[5]
  Population Apoptotic (%): 55%
  Population Fragmented Nuclei (%): 44%
  Population Healthy Nuclei (%): 42%
  Population Hoechst High Intensity Objects (%): 22%
  Population Membrane Permeable-Phenotype (%): 0%
  Population Mitochondria Different-Phenotype (%): 40%
  Population Mitotic Cells (%): 44%
  Population Normal (%): 77%
  Population Pyknosed Nuclei (%): 12%
  Population Tubulin-Different-Phenotype (%): 86%
  Total Cell Count: 90
[6]
  Population Apoptotic (%): 0%
  Population Fragmented Nuclei (%): 28%
  Population Healthy Nuclei (%): 71%
  Population Hoechst High Intensity Objects (%): 9%
  Population Membrane Permeable-Phenotype (%): 11%
  Population Mitochondria Different-Phenotype (%): 3%
  Population Mitotic Cells (%): 0%
  Population Normal (%): 90%
  Population Pyknosed Nuclei (%): 0%
  Population Tubulin-Different-Phenotype (%): 70%
  Total Cell Count: 42

## CC(C)NCC(O)COc1ccc(CCOCC2CC2)cc1.Cl (configuration not stated) [BETAXOLOL HYDROCHLORIDE]
[7]
  Population Apoptotic (%): 41%
  Population Fragmented Nuclei (%): 22%
  Population Healthy Nuclei (%): 47%
  Population Hoechst High Intensity Objects (%): 4%
  Population Membrane Permeable-Phenotype (%): 23%
  Population Mitochondria Different-Phenotype (%): 2%
  Population Mitotic Cells (%): 58%
  Population Normal (%): 95%
  Population Pyknosed Nuclei (%): 30%
  Population Tubulin-Different-Phenotype (%): 39%
  Total Cell Count: 84
[8]
  Population Apoptotic (%): 100%
  Population Fragmented Nuclei (%): 2%
  Population Healthy Nuclei (%): 95%
  Population Hoechst High Intensity Objects (%): 16%
  Population Membrane Permeable-Phenotype (%): 6%
  Population Mitotic Cells (%): 0%
  Population Normal (%): 83%
  Population Pyknosed Nuclei (%): 2%
  Population Tubulin-Different-Phenotype (%): 9%
  Total Cell Count: 55
[1]
  Population Apoptotic (%): 67%
  Population Fragmented Nuclei (%): 17%
  Population Healthy Nuclei (%): 55%
  Population Hoechst High Intensity Objects (%): 16%
  Population Membrane Permeable-Phenotype (%): 10%
  Population Mitochondria Different-Phenotype (%): 17%
  Population Mitotic Cells (%): 32%
  Population Normal (%): 83%
  Population Pyknosed Nuclei (%): 26%
  Population Tubulin-Different-Phenotype (%): 58%
  Total Cell Count: 125
[2]
  Population Apoptotic (%): 23%
  Population Fragmented Nuclei (%): 9%
  Population Healthy Nuclei (%): 77%
  Population Hoechst High Intensity Objects (%): 7%
  Population Membrane Permeable-Phenotype (%): 5%
  Population Mitochondria Different-Phenotype (%): 72%
  Population Mitotic Cells (%): 76%
  Population Normal (%): 92%
  Population Pyknosed Nuclei (%): 13%
  Population Tubulin-Different-Phenotype (%): 49%
  Total Cell Count: 107
[9]
  Population Apoptotic (%): 30%
  Population Fragmented Nuclei (%): 20%
  Population Healthy Nuclei (%): 55%
  Population Hoechst High Intensity Objects (%): 9%
  Population Membrane Permeable-Phenotype (%): 30%
  Population Mitochondria Different-Phenotype (%): 4%
  Population Mitotic Cells (%): 70%
  Population Normal (%): 90%
  Population Pyknosed Nuclei (%): 24%
  Population Tubulin-Different-Phenotype (%): 34%
  Total Cell Count: 92
[10]
  Population Apoptotic (%): 33%
  Population Fragmented Nuclei (%): 3%
  Population Healthy Nuclei (%): 85%
  Population Hoechst High Intensity Objects (%): 5%
  Population Membrane Permeable-Phenotype (%): 4%
  Population Mitochondria Different-Phenotype (%): 6%
  Population Mitotic Cells (%): 66%
  Population Normal (%): 94%
  Population Pyknosed Nuclei (%): 10%
  Population Tubulin-Different-Phenotype (%): 2%
  Total Cell Count: 59
[3]
  Population Apoptotic (%): 74%
  Population Fragmented Nuclei (%): 25%
  Population Healthy Nuclei (%): 50%
  Population Hoechst High Intensity Objects (%): 15%
  Population Membrane Permeable-Phenotype (%): 19%
  Population Mitochondria Different-Phenotype (%): 21%
  Population Mitotic Cells (%): 25%
  Population Normal (%): 84%
  Population Pyknosed Nuclei (%): 23%
  Population Tubulin-Different-Phenotype (%): 64%
  Total Cell Count: 133
[4]
  Population Apoptotic (%): 40%
  Population Fragmented Nuclei (%): 7%
  Population Healthy Nuclei (%): 78%
  Population Hoechst High Intensity Objects (%): 5%
  Population Membrane Permeable-Phenotype (%): 5%
  Population Mitochondria Different-Phenotype (%): 78%
  Population Mitotic Cells (%): 60%
  Population Normal (%): 94%
  Population Pyknosed Nuclei (%): 15%
  Population Tubulin-Different-Phenotype (%): 46%
  Total Cell Count: 106
[11]
  Population Apoptotic (%): 76%
  Population Fragmented Nuclei (%): 33%
  Population Healthy Nuclei (%): 50%
  Population Hoechst High Intensity Objects (%): 12%
  Population Membrane Permeable-Phenotype (%): 30%
  Population Mitochondria Different-Phenotype (%): 4%
  Population Mitotic Cells (%): 23%
  Population Normal (%): 87%
  Population Pyknosed Nuclei (%): 15%
  Population Tubulin-Different-Phenotype (%): 45%
  Total Cell Count: 95
[12]
  Population Apoptotic (%): 83%
  Population Fragmented Nuclei (%): 27%
  Population Healthy Nuclei (%): 67%
  Population Membrane Permeable-Phenotype (%): 13%
  Population Mitochondria Different-Phenotype (%): 1%
  Population Mitotic Cells (%): 16%
  Population Pyknosed Nuclei (%): 4%
  Population Tubulin-Different-Phenotype (%): 35%
  Total Cell Count: 157
[5]
  Population Apoptotic (%): 76%
  Population Fragmented Nuclei (%): 41%
  Population Healthy Nuclei (%): 50%
  Population Hoechst High Intensity Objects (%): 24%
  Population Membrane Permeable-Phenotype (%): 22%
  Population Mitochondria Different-Phenotype (%): 4%
  Population Mitotic Cells (%): 23%
  Population Normal (%): 75%
  Population Pyknosed Nuclei (%): 8%
  Population Tubulin-Different-Phenotype (%): 55%
  Total Cell Count: 196
[6]
  Population Apoptotic (%): 100%
  Population Fragmented Nuclei (%): 48%
  Population Hoechst High Intensity Objects (%): 20%
  Population Membrane Permeable-Phenotype (%): 15%
  Population Mitochondria Different-Phenotype (%): 2%
  Population Mitotic Cells (%): 0%
  Population Normal (%): 79%
  Population Pyknosed Nuclei (%): 0%
  Population Tubulin-Different-Phenotype (%): 66%
  Total Cell Count: 278

## Cc1sc2c(c1C)C(c1ccc(Cl)cc1)=N[C@@H](CC(=O)OC(C)(C)C)c1nnc(C)n1-2
[1]
  Population Apoptotic (%): 71% and 88%
  Population Fragmented Nuclei (%): 38% and 43%
  Population Healthy Nuclei (%): 48% and 40%
  Population Hoechst High Intensity Objects (%): 13% and 14%
  Population Membrane Permeable-Phenotype (%): 7% and 4%
  Population Mitochondria Different-Phenotype (%): 0%
  Population Mitotic Cells (%): 28% and 12%
  Population Normal (%): 86% and 85%
  Population Pyknosed Nuclei (%): 13% and 16%
  Population Tubulin-Different-Phenotype (%): 4% and 0%
  Total Cell Count: 368 and 183
[2]
  Population Apoptotic (%): 66%
  Population Fragmented Nuclei (%): 55% and 63%
  Population Healthy Nuclei (%): 39% and 31%
  Population Hoechst High Intensity Objects (%): 24% and 25%
  Population Membrane Permeable-Phenotype (%): 10% and 0%
  Population Mitotic Cells (%): 33%
  Population Normal (%): 75%
  Population Pyknosed Nuclei (%): 6% and 4%
  Total Cell Count: 132 and 92
[3]
  Population Apoptotic (%): 73%
  Population Fragmented Nuclei (%): 36% and 29%
  Population Healthy Nuclei (%): 47% and 59%
  Population Hoechst High Intensity Objects (%): 12% and 16%
  Population Membrane Permeable-Phenotype (%): 7%
  Population Mitochondria Different-Phenotype (%): 6%
  Population Mitotic Cells (%): 26%
  Population Normal (%): 87% and 83%
  Population Pyknosed Nuclei (%): 16% and 11%
  Population Tubulin-Different-Phenotype (%): 2% and 1%
  Total Cell Count: 183 and 320
[4]
  Population Apoptotic (%): 71% and 66%
  Population Fragmented Nuclei (%): 56% and 42%
  Population Healthy Nuclei (%): 31% and 49%
  Population Hoechst High Intensity Objects (%): 28% and 21%
  Population Mitochondria Different-Phenotype (%): 11% and 14%
  Population Mitotic Cells (%): 28% and 33%
  Population Normal (%): 71% and 78%
  Population Pyknosed Nuclei (%): 12% and 8%
  Population Tubulin-Different-Phenotype (%): 11%
  Total Cell Count: 81 and 91
